Data on six molecules can be found in article PMC10245299 (Bioorganic & medicinal chemistry letters, 2022).

The nature of series [1]: Stability in 5 mg/mL K562 extract in lysis buffer. The class given is in vitro ADME. As to conditions: n=2.
For series [2] the following is noted: by 24 hours in plasma; cited from earlier work.
For series [3], the system named is K562 cells. The note with it: read-out: Toxicity IC50, control compounds; cited from earlier work.
Series [4] in a line: Stability in 50% plasma in phosphate buffered saline. The class given is in vitro ADME.
For series [5], the system named is K562 cells. In words: Direct toxicity against K562 cells. In kind it is cell-based. As to conditions: Homo sapiens, K562, 72 h, read-out: Toxicity IC50. In outline: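 Test compounds were applied directly to K562 cells, without T cells, to measure direct toxicity. n=3.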

Like-named read-outs stand apart in the source and are kept apart here.

By IC50 is commonly meant the concentration that inhibits the measured activity by half. Usually fraction remaining stands for what is left of the initial amount, in per cent. Read a high fraction remaining as less turnover.

Consider `C/C(=C\CCP(=O)(OCOC(=O)C(C)(C)C)OCOC(=O)C(C)(C)C)CO` [Compound 5], for which the “K562 extract (4 h, percent remaining)” value in series [1] is on record as “totally disappeared”. The “percent metabolized in plasma” value in series [2] is 95%. In the series with K562 cells [3], the half-maximal inhibitory concentration (IC50) is over 100 µM.

For `CCOC(=O)CNP(=O)(CC/C=C(\C)CO)Oc1ccccc1` (centres unmarked) [Compound 6], the IC50 with K562 cells [3] was over 100 µM.

For the molecule `C/C(=C\CCP(=O)(OCC(=O)OC(C)(C)C)Oc1ccccc1)CO` (centres unmarked) [Compound 7], the concentration for half-maximal inhibition (IC50) in the series on K562 cells [3] was over 100 µM. Regarding `CCOC(=O)[C@H](C)NP(=O)(CCC=C(C)C)N[C@@H](C)C(=O)OCC` [Compound 12], in series [4], the share remaining at 24 h is at least 70%.

In the case of `CCOC(=O)CNP(=O)(CC/C=C(\C)CO)NCC(=O)OCC` [Compound 16], the 50% inhibitory concentration (IC50) in the series with K562 cells [5] fell in the range of 10 to 100 µM. On the same count and under the same terms, to `COC(=O)[C@@H](NP(=O)(CC/C=C(\C)CO)N[C@H](C(=O)OC)C(C)C)C(C)C` [Compound 17] belongs 10 to 100 µM.
